The subject of series [1] is HeLa. Description: Antiproliferative activity against human HeLa cells expressing wild type beta3 tubulin after 48 hrs by SRB assay. Format: functional, cell-based. In a few lines:
(§1)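 Cell growth measured by sulforhodamine B assay across a concentration range. IC50 is taken from the dose-response curves, as mean ± SD of at least 3 independent experiments, each run in triplicate. HeLa WT-βIII cells express βIII tubulin. SK-OV-3 MDR-1-M6/6 cells are the P-glycoprotein-expressing isogenic partner of parental SK-OV-3.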

Series [2] can be described thus: Induction of tubulin depolymerization in rat A-10 cells after 18 hrs by indirect immunofluorescence method. Type of series: cell-based. In a few lines:
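A-10 cells exposed to a wide range of concentrations. Microtubules stained by indirect immunofluorescence, with nuclei counterstained. The percentage of depolymerized cellular microtubules is estimated visually. EC50, the concentration giving 50% loss of cellular microtubules, is found by linear regression.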

Series [3] relates to HeLa. Description: Resistance index, ratio of IC50 for human HeLa cells expressing wild type beta3 tubulin to IC50 for human HeLa cells. Format: functional. The method in brief: (§2)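 Relative resistance is the SRB IC50 in the expressing line divided by the IC50 in the isogenic parental line. The pairs are HeLa WT-βIII over HeLa (βIII tubulin) and SK-OV-3 MDR-1-M6/6 over SK-OV-3 (P-glycoprotein).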

A short description of series [4]: Resistance index, ratio of IC50 for human SKOV3-MDR1-M6/6 cells to IC50 for human SKOV3 cells. Format: functional. The method in brief: as §2
Series [5] relates to HeLa. Description: Antiproliferative activity against human HeLa cells after 48 hrs by SRB assay. Type of series: functional, cell-based. The method in brief: as §1
Background: The SRB assay estimates cell density from bound dye.

In series [6] the test system is MDA-MB-435. Description: Antiproliferative activity against human MDA-MB-435 cells after 48 hrs by SRB assay. Type of series: functional, cell-based. The conditions noted are these: MDA-MB-435, 48 h. The method in brief:
as §1

Series [7] is described as follows: Antiproliferative activity against human SKOV3-MDR1-M6/6 cells after 48 hrs by SRB assay. Type of series: functional, cell-based. The conditions noted are these: SKOV3-MDR1-M6/6, 48 h. The method in brief:
as §1

The test system of another series is SK-OV-3. Kind of series: Antiproliferative activity against human SKOV3 cells after 48 hrs by SRB assay. Conditions: SK-OV-3, 48 h. Format: functional, cell-based. The method in brief: as §1
Series [8] relates to Mus musculus. Description: Toxicity in athymic nude mouse xenografted with human MDA-MB-435 cells assessed as body weight loss at 20 mg/kg, ip administered on day 2, 4, 6, 8 and 11 measured on day 14. Format: organism-based. The conditions noted are these: in vivo. In a few lines:
(§3)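 Female athymic nude mice, six weeks old, bearing bilateral MDA-MB-435 xenografts averaging 200 mm3 at the start of treatment. […] Body weight recorded twice weekly through day 14. Tumor volumes analysed by 2-way ANOVA with Dunnett's post-hoc test.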
For orientation: In xenograft studies the graft and the host belong to different species.

Series [9] concerns MDA-MB-435. Kind of series: Antitumor activity against human MDA-MB-435 cells xenografted in athymic nude mouse assessed as tumor growth inhibition at 20 mg/kg, ip administered on day 2,4,6,8, and 11 measured on day 14. Type of series: functional, organism-based. In a few lines:
as §3

Series [10] deals with MDA-MB-435. Kind of series: Antitumor activity against human MDA-MB-435 cells xenografted in athymic nude mouse assessed as tumor growth inhibition at 75 mg/kg, ip administered daily for 9 days measured on day 14. Type of series: functional, organism-based. In a few lines:
(§4)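 Six-week-old female athymic nude mice implanted bilaterally with MDA-MB-435 cells. Dosing starts when tumors average 200 mm3. Drug given at 75 mg/kg/dose i.p. daily on days 0–8, solubilized in 2:1 Tween80:DMSO and diluted into PBS. Mice weighed twice weekly. On day 14, tumors excised and weighed and compared with control by unpaired two-tailed Student's t-test. Tumor volumes analysed by 2-way ANOVA with Dunnett's test.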

Series [11] has as its system MDA-MB-435. Kind of series: Antitumor activity against human MDA-MB-435 cells xenografted in athymic nude mouse assessed as reduction in mean tumor mass at 75 mg/kg, ip administered daily for 9 days measured on day 14. Format: functional, organism-based. The method in brief:
as §4

In series [12] the test system is Mus musculus. Kind of series: Toxicity in athymic nude mouse xenografted with human MDA-MB-435 cells assessed as overt toxicity at 75 mg/kg, ip administered daily for 9 days measured on day 14. Format: organism-based. The conditions noted are these: in vivo, 216 h. In a few lines:
as §4

Activity calls are given as the source filed them. No cut-off for these calls is given here.

A word on the IC50: it is the concentration at which inhibition is half-maximal. Lower therefore signals inhibition by little substance. The EC50 is the concentration giving half of the maximal effect. A high value points to a less potent agent. With `CCOC(=O)c1[nH]c(/C=N\O)c(-c2ccc(OC)c(OC)c2OC)c1Br`, the IC50 with HeLa [1] is 31.3 nM; in the series with HeLa [5] it was 29.4 nM; with MDA-MB-435 [6], 25.3 nM; in series [7], 49.6 nM; with SK-OV-3, 33.7 nM. In series [2], this compound displayed an EC50 of 108 nM. Besides, the “Ratio IC50” value in the series on HeLa [3] turned out to be 1.1; in series [4], 1.5.

As for `CCOC(=O)c1[nH]c(/C=N/O)c(-c2ccc(OC)c(OC)c2OC)c1Br`, the IC50 is 25 nM in the series on HeLa [1]; 18 nM with HeLa [5]; 14 nM in the series on MDA-MB-435 [6]; 41.6 nM in series [7]; 23.1 nM with SK-OV-3. Further, the concentration giving a half-maximal response (EC50) in series [2] is 56 nM. The “Ratio IC50” value with HeLa [3] came out at 1.4; in series [4] it was 1.8.

In the case of `CC(=O)O[C@H]1C(=O)[C@@]2(C)[C@H]([C@H](OC(=O)c3ccccc3)[C@]3(O)C[C@H](OC(=O)[C@H](O)[C@@H](NC(=O)c4ccccc4)c4ccccc4)C(C)=C1C3(C)C)[C@]1(OC(C)=O)CO[C@@H]1C[C@@H]2O` [PACLITAXEL], the Activity in the series with Mus musculus [8] was 2.5%. The TGI result in the series with MDA-MB-435 [9] is “Active”. Moreover, the IC50 worked out at 21.1 nM in the series on HeLa [1], 1.5 nM with HeLa [5], 2 nM in the series on MDA-MB-435 [6] and 2330 nM in series [7].

On to `CCOC(=O)c1[nH]c(Cl)c(-c2ccc(OC)c(OC)c2OC)c1Cl`, for which the IC50 in the series with HeLa [1] turned out to be 140 nM; in the series on HeLa [5], 131 nM; in the series on MDA-MB-435 [6], 116 nM; in series [7], 140 nM; in the series with SK-OV-3, 210 nM. Further, the EC50 in [2] worked out at 1000 nM. Also, the results for the “Ratio IC50” value (in the series on HeLa [3]; in [4]) were 1.1 and 0.67, respectively.

For the compound `CCOC(=O)c1[nH]c(Br)c(-c2ccc(OC)c(OC)c2OC)c1Br`, the IC50 with HeLa [1] was determined as 15.7 nM; with HeLa [5] it was 12.9 nM; in the series with MDA-MB-435 [6], 10.4 nM; in series [7] it was 10.6 nM; in the series on SK-OV-3, 15.2 nM. In series [2], this compound displayed an EC50 of 37 nM. The “Ratio IC50” value turned out to be 1.2 in the series on HeLa [3] and 0.7 in [4].

With `CCOC(=O)c1[nH]c(C=NO)c(-c2ccc(OC)c(OC)c2OC)c1Br` (mixture of isomers), the TGI result with MDA-MB-435 [10] is “Active”. Moreover, the IC50 in the series on HeLa [1] amounted to 4.1 nM; in the series with HeLa [5] it was 5 nM; in the series on MDA-MB-435 [6], 2.7 nM; in series [7], 6.6 nM; with SK-OV-3, 5.3 nM. Also, in series [2], the EC50 worked out at 9.2 nM. The “Ratio IC50” value with HeLa [3] came to 0.9; in series [4] it was 1.2. Moreover, the result in the series with MDA-MB-435 [11] was Active. In addition, the Activity result with Mus musculus [12] was “Non-Toxic”.

As to `CCOC(=O)c1[nH]c(C#N)c(-c2ccc(OC)c(OC)c2OC)c1Br`, the IC50 with HeLa [1] came to 26.1 nM; in the series with HeLa [5] it was 20.6 nM; in the series on MDA-MB-435 [6] it was 19.6 nM; in [7], 42.2 nM; in the series on SK-OV-3 it was 26.2 nM. The compound further came in with an EC50 in series [2] of 88 nM. For the same compound, the “Ratio IC50” value in the series on HeLa [3] was 1.3; in [4], 1.6.
